Reference: ChEMBL document CHEMBL4321820, “Identification and Optimization of Mechanism-Based Fluoroallylamine Inhibitors of Lysyl Oxidase-like 2/3” (J Med Chem, 2019)
Active and inactive are the calls of the source. The rule behind the calls is not given here.

Assays:
Mus musculus [1] = assay: Effect on plasma AST level in CCl4-induced BALB/c mouse model of liver fibrosis at 5 to 15 mg/kg, po administered once daily at week 4 to 6; assay type: ADME, organism-based; settings: in vivo
Outline: (§1)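 CCl4 liver fibrosis in female BALB/c mice: CCl4 i.p. (1 mL/kg 25% in olive oil) twice weekly for 6 weeks, sacrifice 48 h after final injection. Oral once-daily dosing weeks 1-6 or weeks 4-6; imatinib 50 mg/kg daily weeks 1-6. ALT and AST measured in plasma.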

[2] = Prodrug conversion in BALB/c mouse plasma assessed as 1-[4-amino-2-fluoro-but-2-enyl]-3-[3-(dimethylsulfamoyl)phenyl]-2-methyl-indole-5-carboxylic acid hydrochloride formation at 20 mg/kg, po administered via gavage by HPLC-MS/MS analysis; assay type: ADME, organism-based; settings: in vivo
Outline: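 Male BALB/c mice dosed by oral gavage at 20 mg/kg (n=3); plasma prodrug and released free acid quantified by LC-MS/MS; each point the mean of 3 animals.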

Mus musculus [3] = assay: Antifibrotic activity in CCl4-induced BALB/c mouse model of liver fibrosis assessed as reduction in liver fibrosis area at 15 mg/kg, po administered once daily for 6 weeks by alpha-SMA staining based microscopy; assay type: functional, organism-based
Outline: (§2)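 Female BALB/c mice given CCl4 i.p. (1 mL/kg of 25% CCl4 in olive oil) twice weekly for 6 weeks; sacrificed 48 h after last dose. Test articles oral, once daily: prophylactic weeks 1-6 or therapeutic weeks 4-6; imatinib control 50 mg/kg daily weeks 1-6. One formalin-fixed liver lobe stained for Picro Sirius Red and α-SMA; fibrotic area as % of total liver area; mean ± SEM, one-way ANOVA with Dunnett's test.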

Mus musculus [4] = assay: Antifibrotic activity in CCl4-induced BALB/c mouse model of liver fibrosis assessed as reduction in liver fibrosis area at 5 to 15 mg/kg, po administered once daily at week 4 to 6 by alpha-SMA staining based microscopy; assay type: functional, organism-based; outline: as §2
Mus musculus [5] = assay: Effect on plasma AST level in CCl4-induced BALB/c mouse model of liver fibrosis at 15 mg/kg, po administered once daily for 6 weeks; assay type: ADME, organism-based; settings: in vivo, 1008 h; outline: as §1
Lysyl oxidase homolog 2 = molecular target: T1, Lysyl oxidase homolog 2 (Mus musculus, UniProt P58022); assay: Inhibition of recombinant mouse C-terminal His-tagged LOLX2 (26-776 residues) expressed in mouse myeloma cells using putrescine as substrate preincubated with enzyme for 30 mins followed by substrate addition and measured every 2.5 mins for 30 mins by Amplex-Red oxidation assay
T1 sequence (P58022 whole entry): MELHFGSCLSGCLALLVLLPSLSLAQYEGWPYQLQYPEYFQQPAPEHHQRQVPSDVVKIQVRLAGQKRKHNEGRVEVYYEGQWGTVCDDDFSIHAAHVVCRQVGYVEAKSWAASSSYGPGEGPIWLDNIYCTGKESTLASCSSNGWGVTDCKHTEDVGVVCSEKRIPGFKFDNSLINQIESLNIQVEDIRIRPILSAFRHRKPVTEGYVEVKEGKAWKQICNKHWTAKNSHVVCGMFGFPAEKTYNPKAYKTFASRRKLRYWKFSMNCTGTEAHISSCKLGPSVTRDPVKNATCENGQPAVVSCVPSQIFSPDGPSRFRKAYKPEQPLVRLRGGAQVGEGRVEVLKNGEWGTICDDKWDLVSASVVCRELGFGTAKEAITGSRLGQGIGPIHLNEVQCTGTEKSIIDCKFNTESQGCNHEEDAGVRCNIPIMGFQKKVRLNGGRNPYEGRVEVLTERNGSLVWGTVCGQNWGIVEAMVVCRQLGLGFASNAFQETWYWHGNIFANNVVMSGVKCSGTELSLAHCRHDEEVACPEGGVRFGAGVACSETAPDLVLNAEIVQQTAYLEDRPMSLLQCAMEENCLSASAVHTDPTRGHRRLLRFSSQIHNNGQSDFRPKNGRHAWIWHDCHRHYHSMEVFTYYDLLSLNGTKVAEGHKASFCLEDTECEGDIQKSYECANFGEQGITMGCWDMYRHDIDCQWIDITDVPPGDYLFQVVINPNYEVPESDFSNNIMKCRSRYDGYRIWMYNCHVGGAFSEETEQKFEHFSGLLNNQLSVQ
Outline: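 LOXL2 enzyme preincubated with compound for 30 min at 37 °C, then Amplex Red (120 µM) / HRP (1.5 U/mL) mix containing 5 mM putrescine added. Buffer: 1.2 M urea, 50 mM sodium borate, pH 8.2. H2O2 fluorescence (ex 565/em 590) read every 2.5 min for 30 min at 37 °C; BAPN 100 µM as positive control; n≥2.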

Lysyl oxidase homolog 4 = molecular target: T2, Lysyl oxidase homolog 4 (Homo sapiens, UniProt Q96JB6); assay: Inhibition of recombinant human LOXL4 using putrescine as substrate preincubated with enzyme for 30 mins followed by substrate addition and measured every 2.5 mins for 30 mins by Amplex-Red oxidation assay
T2 sequence (Q96JB6 whole entry): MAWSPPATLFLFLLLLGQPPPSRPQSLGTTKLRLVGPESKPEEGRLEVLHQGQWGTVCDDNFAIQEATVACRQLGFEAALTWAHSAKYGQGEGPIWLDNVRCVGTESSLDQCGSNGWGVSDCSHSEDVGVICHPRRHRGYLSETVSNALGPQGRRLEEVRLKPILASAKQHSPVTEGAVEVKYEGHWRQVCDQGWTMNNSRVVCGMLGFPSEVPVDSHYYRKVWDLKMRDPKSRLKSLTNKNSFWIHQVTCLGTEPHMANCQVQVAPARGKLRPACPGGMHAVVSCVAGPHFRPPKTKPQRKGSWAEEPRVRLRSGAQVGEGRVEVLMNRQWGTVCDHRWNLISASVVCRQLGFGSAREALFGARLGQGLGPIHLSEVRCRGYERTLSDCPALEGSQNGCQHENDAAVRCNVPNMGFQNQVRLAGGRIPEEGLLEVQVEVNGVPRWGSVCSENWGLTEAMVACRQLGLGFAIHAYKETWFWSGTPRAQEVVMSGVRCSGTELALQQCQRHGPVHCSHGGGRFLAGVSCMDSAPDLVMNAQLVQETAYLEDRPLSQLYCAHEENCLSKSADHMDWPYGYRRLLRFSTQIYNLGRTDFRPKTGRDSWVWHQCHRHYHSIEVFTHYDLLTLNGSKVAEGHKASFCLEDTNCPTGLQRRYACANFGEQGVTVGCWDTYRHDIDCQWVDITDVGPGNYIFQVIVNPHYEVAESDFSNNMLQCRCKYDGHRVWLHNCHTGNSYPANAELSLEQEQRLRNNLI
Outline: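 Recombinant human LOXL3 or LOXL4 preincubated 30 min at 37 °C with compound in 1.2 M urea/50 mM borate pH 8.2, then Amplex Red (120 µM)/HRP (1.5 U/mL) with 2 mM putrescine; fluorescence read every 2.5 min for 30 min.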

[6] = Protein binding in human plasma; assay type: ADME, cell-free; settings: read-out: PPB (converted)
[7] = Stability in rat microsomes assessed as half life; assay type: ADME, Microsome

| SMILES | Activity (Mus musculus [1]) | Drug metabolism [2] | inhibition (Mus musculus [3]) | inhibition (Mus musculus [4]) | Activity (Mus musculus [5]) | IC50 (Lysyl oxidase homolog 2) [nM] | IC50 (Lysyl oxidase homolog 4) [nM] | fraction unbound [6] | half-life [7] [h] |
| --- | --- | --- | --- | --- | --- | --- | --- | --- | --- |
| CCOC(=O)c1ccc2c(c1)c(-c1cccc(S(=O)(=O)N(C)C)c1)c(C)n2C/C(F)=C/CN.Cl | Non-Toxic | Metabolite_Detected | Active | Active | Non-Toxic |  |  |  |  |
| Cc1c(-c2cccc(S(=O)(=O)N(C)C)c2)c2cc(C(=O)O)ccc2n1C/C(F)=C/CN.Cl |  |  |  |  |  | 6 | 280 | 0.08 | > 1.5 |
